Assay outcomes (PubChem)
IEC-6 cytotox = IEC-6 cytotoxicity, counter-screen for KLF5 inhibitors; luminescence viability; inhibition, % at 5 µM; 290,000 tested, 0.78% active; AID 1825; in the data active = inhibition above about 22%;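 note: 0% = plate median of test compound wells and 100% = cytotoxic reference compound wells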
APP transl inh = APP translation inhibition; SH-SY5Y APP 5'UTR-luciferase reporter, luminescence; inhibition, % at 2 µM; 190,000 tested, 0.82% active;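 active = inhibition above a set limit, derived from the sample mean plus 3 SD, cut at about 45% in these data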
MT stabilize HCS = microtubule stabilization, imaging screen. HeLa tubulin immunostaining HCS, 24 h; share of cells brighter than vehicle mean+2SD. % tubulin-high responders, % at 10 µM. 200,000 tested, 0.83% active;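 active = plate Z-score above 3 for both tubulin-high and condensed-nucleus cell shares, with cell loss under 80%, at 10 µM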;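 note: anti alpha tubulin signal scored within the nucleus-defined area of each cell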
b-catenin transl = beta-catenin nuclear translocation modulation; HeLa beta-catenin nuclear translocation, immunofluorescence imaging; nuclear translocation activity, % at 5 µM; 190,000 tested, 0.3% active;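 active = nuclear translocation activity above 50% at 5 µM, with a well cell count of 50 or more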;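 note: per-cell ratio of nuclear to cytoplasmic median beta-catenin stain intensity; plate controls were DMSO negative control for no effect and GSK-3 inhibitor IX positive control for full effect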
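test system = HeLa cells, endogenous beta-catenin | dosing = single 5 µM dose plus 0.02–20 µM confirmation series | times = compound treatment 24 h, 37°C, 5% CO2 | technique = beta-catenin immunofluorescence imaging with DAPI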
BaF3 parental = parental Ba/F3 viability inhibition as JAK2V617F counter-screen; 220,000 tested, 1.1% active; CellTiter-Glo ATP luminescence; inhibition, % at 5.6 µM;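 active = inhibition above a per-campaign cutoff, the mean inhibition of all tested compounds plus 3 SD, cut at about 27% in these data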;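 note: 0% = DMSO wells and 100% = JAK Inhibitor I control wells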
Ba/F3 V617F tox = loss of viability in JAK2V617F-driven Ba/F3 cells | Ba/F3 EpoR-JAK2V617F viability, ATP luminescence | inhibition, % at 5.6 µM | 220,000 tested, 1.1% active | AID 1446;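 active = inhibition above the campaign mean plus 3 SD over all tested compounds, cut at about 24% in these data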;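 note: cytokine-independent growth of Ba/F3 cells driven by EpoR plus mutant JAK2; 0% = DMSO-treated cells and 100% = JAK inhibitor I control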
Active calls of the source: *; nt = not tested or not shown. An excerpt weighted towards active compounds, which were near 2.2% of everything screened.

SMILES | IEC-6 cytotox | APP transl inh | MT stabilize HCS | b-catenin transl | BaF3 parental | Ba/F3 V617F tox
O=C(CSc1nnc(C2CC2)n1CC1CCCO1)Nc1ccc(Cl)cc1 (centres undefined) | -1 | nt | nt | nt | nt | nt
Cc1ccc(C)c(NC(=S)NCc2ccc3[nH]c4c(c3c2)CCCC4)c1 | 0 | 47* | 4 | -3 | 8 | 1
Cn1c(=O)c2ccccc2n(Cc2cccc(F)c2)c1=O | 5 | nt | nt | nt | nt | nt
CCOC(=O)c1c(C)oc2cc(Cl)c(O)c(CN(C)C)c12 | 6 | nt | nt | 0 | 2 | 0
CCCCC1=NN(C(=O)c2ccco2)C(O)(C(F)(F)F)C1 (centres undefined) | 3 | -4 | 15* | 13 | 4 | 0
CCOC(=O)C1=C(c2ccccc2)N=C2SCC(=O)N2C1c1ccc(OC)c(OC)c1 (centres undefined) | 3 | -6 | 2 | -4 | 0 | -4
O=C(O)CCCCCNS(=O)(=O)c1cccc2c1C(=O)c1ccccc1C2=O | 26* | 3 | 5 | -1 | 13 | 6
O=C(COc1ccc(C(=O)c2ccccc2)cc1)NCC1CCCCC1 | -3 | -28 | 4 | 0 | 4 | -2
O=C(O)c1c(-c2ccc(Cl)cc2)cn2ccccc12 | 1 | -16 | 2 | -1 | 53* | -3
N#Cc1cn(-c2ccccc2)nc1C(=O)c1ccccc1 | 1 | 7 | 2 | 62* | 6 | 3
COc1ccccc1/C=C/C=N/n1c(-c2n[nH]c3c2CCC3)n[nH]c1=S | 1 | nt | nt | 62* | 6 | 3
O=C(NCCNc1ccccc1[N+](=O)[O-])c1cc(F)c(F)cc1Cl | -1 | nt | nt | nt | nt | nt
CCCCNC(=O)c1ccc(N2CCOCC2)c(NS(=O)(=O)c2ccc(OC)cc2)c1 | -1 | 22 | 2 | -5 | 6 | -1
COc1ccc(Cl)cc1NC(=O)CSc1nc(N2CCOCC2)nc(N2CCOCC2)n1 | 4 | nt | nt | nt | nt | nt
C#CC[N+](C)(C)CCCCCCCCCCCC | 9 | -1 | 12 | 18 | 76* | 80*
CCC(C)[C@H](NC(=O)NC(C)C)C(=O)O (some centres undefined) | 1 | 1 | 3 | 0 | 92* | 3
Cc1cccc(NC(=S)N/N=C/c2c[nH]c3ccccc23)c1 | 12 | 86* | 14* | nt | -1 | -5
Cc1ccc(NC2CCCN(C(=O)C3CCCC3)C2)cc1C (centres undefined) | -1 | nt | nt | nt | nt | nt
N/C(=N\c1nc2c(c(=O)[nH]1)CCCC2)Nc1ccccc1 | -4 | -3 | 4 | -2 | 3 | 0
CC1=Nc2cc(C(=O)NCCCN3CCN(C)CC3)ccc2Sc2ccc(C)cc21 | -3 | nt | nt | nt | nt | nt
O=C(CN1C(=O)CSc2ccc(S(=O)(=O)N3CCOCC3)cc21)NCc1ccc(Cl)cc1 | 2 | nt | nt | nt | nt | nt
CCCOc1nc2ccccc2cc1/C=C/C(=O)O | -1 | -7 | 6 | -1 | 2 | 3
CN(Cc1ccccc1)S(=O)(=O)c1ccc(NC(=S)NC(=O)C2CCCC2)cc1 | 8 | 44 | 28* | 1 | 11 | 15
CC(C)n1nnnc1-c1cccc(Cl)c1 | -2 | -5 | 2 | -1 | 3 | -1
C[N+]1(C)CC2=Cc3ccccc3CC2C1 (centres undefined) | -1 | 9 | 2 | 2 | 2 | -3
SMILES | IEC-6 cytotox | APP transl inh | MT stabilize HCS | b-catenin transl | BaF3 parental | Ba/F3 V617F tox
O=C(NC(Cc1ccccc1)C(=O)O)/C(=C/c1cccc([N+](=O)[O-])c1)NC(=O)c1cccc(Br)c1 (centres undefined) | 0 | nt | nt | nt | nt | nt
CC(C)C(OC(=O)c1nsc(Cl)c1Cl)C(=O)NC1CCCCC1 (centres undefined) | -2 | nt | nt | nt | nt | nt
Cc1ccc(OCC(=O)NCCCNC(=O)c2ccccn2)cc1C | 1 | nt | nt | nt | nt | nt
CCCCCn1c(Sc2ncccn2)nc2c1c(=O)[nH]c(=O)n2C | 9 | 64* | 2 | 1 | 5 | 4
CCOc1ccc(CN=C(N)N=C(N)N)cc1Cl | -1 | -22 | 4 | 3 | 27* | 21
CCOC(=O)C(CC)n1cnc2c(nnn2-c2ccccc2)c1=O (centres undefined) | -8 | nt | nt | nt | nt | nt
Cc1cc(-c2cccs2)c(C#N)c(=S)[nH]1 | -3 | nt | nt | 2 | 63* | 20
Fc1ccc(NC(=S)Nc2nccs2)cc1 | 12 | -71 | 3 | -3 | 6 | 2
O=C(O)c1ccc(N/N=C/c2ccc(C(F)(F)F)cc2)cc1 | 18 | -61 | 1 | -1 | 2 | 1
O=C(c1ccc(OC2CCN(CCc3ccccc3)CC2)cc1)N1CCC(CO)CC1 | 6 | nt | nt | nt | nt | nt
Cc1ccc(C)c2nc3sc(C(=O)N4CCOCC4)c(N)c3cc12 | -3 | -64 | 28* | 43 | 5 | 0
N=c1c2c(-c3ccccc3)c(-c3ccccc3)n(Cc3ccccc3)c2ncn1CCCn1ccnc1 | 8 | 83* | 35 | 2 | 4 | 2
CCOc1ccccc1NC(=O)C1CCCN(S(=O)(=O)c2c(C)[nH]c(=O)[nH]c2=O)C1 (centres undefined) | 1 | 45* | 2 | -3 | 6 | 4
O=C(N/N=C\c1cccc(Cl)c1)c1n[nH]c2c1CCCC2 | 4 | -156 | 5 | -2 | 7 | 1
CC1(C)CC(N2CCOCC2)=CC(=[N+]2CCOCC2)C1 | -4 | -6 | 2 | -2 | 5 | -2
CCOC(=O)N1CCN(C(=S)NC(=O)/C=C/c2ccc(C)cc2)CC1 | 1 | nt | nt | nt | nt | nt
CCOC(=O)N1CCN(c2c(NCc3ccc(F)cc3)c(=O)c2=O)CC1 | 8 | nt | nt | 46 | 31* | 16
CCN(CC)c1ccc(-c2n[nH]c(=S)n2-c2ccccc2)cc1 | 1 | 13 | 25* | 4 | 5 | 3
CCCCOc1ccc(CN=C(N)N)cc1Cl | 8 | nt | nt | 4 | 35* | 15
O=C(N/N=C/c1ccco1)c1cc2ccccc2o1 | 0 | nt | nt | nt | nt | nt
CC(=O)Nc1ccc(NC(=O)CCC(=O)OCC(=O)c2ccc(F)cc2)cc1 | 1 | nt | nt | nt | nt | nt
O=C(COC(=O)C1=COCCO1)NCc1ccc(F)cc1 | 2 | nt | nt | nt | nt | nt
O=C1c2cccc3cc([N+](=O)[O-])cc(c23)C(=O)N1c1ccccc1O | 5 | 12 | 4 | 1 | 29* | 14
CC(=O)N1c2ccccc2C(C)=CC1(C)C | -4 | -4 | nt | 0 | -6 | -2
CSC1=NC(C(Cl)(Cl)Cl)N=C(c2ccccc2)N1 (centres undefined) | -1 | 6 | 15* | 75* | 13 | 4
Cc1ccc(NC(=O)CSCc2cc(=O)n3ccsc3n2)c(C)c1 | -1 | nt | nt | nt | nt | nt
CCOc1ccc2c(c1)OC(c1ccc(C)cc1)(C(F)(F)F)NC2=O (centres undefined) | 42* | 95* | 6 | -2 | 51* | 58*
CC(=O)NC(Cc1cc(C)ccc1C)C(=O)N1CCN(C(=O)c2ccc([N+](=O)[O-])cc2)CC1 (centres undefined) | 0 | nt | nt | nt | nt | nt
O=C1CC(c2cccc([N+](=O)[O-])c2)c2c(ccc3ccccc23)N1 (centres undefined) | 16 | 12 | 50* | -1 | 8 | 8
CN(C)CCCN(Cc1ccccc1)C(=S)Nc1ccc(F)c(Cl)c1 | -2 | -12 | 2 | 1 | 29* | 33*
